# Experimental data of several laboratories.
# Compare with care: the assays were run in different laboratories.
# Target: Peroxisome proliferator-activated receptor alpha (PPARA, Homo sapiens, UniProt Q07869)
# Sequence (Q07869 1-468, as in one of the studies): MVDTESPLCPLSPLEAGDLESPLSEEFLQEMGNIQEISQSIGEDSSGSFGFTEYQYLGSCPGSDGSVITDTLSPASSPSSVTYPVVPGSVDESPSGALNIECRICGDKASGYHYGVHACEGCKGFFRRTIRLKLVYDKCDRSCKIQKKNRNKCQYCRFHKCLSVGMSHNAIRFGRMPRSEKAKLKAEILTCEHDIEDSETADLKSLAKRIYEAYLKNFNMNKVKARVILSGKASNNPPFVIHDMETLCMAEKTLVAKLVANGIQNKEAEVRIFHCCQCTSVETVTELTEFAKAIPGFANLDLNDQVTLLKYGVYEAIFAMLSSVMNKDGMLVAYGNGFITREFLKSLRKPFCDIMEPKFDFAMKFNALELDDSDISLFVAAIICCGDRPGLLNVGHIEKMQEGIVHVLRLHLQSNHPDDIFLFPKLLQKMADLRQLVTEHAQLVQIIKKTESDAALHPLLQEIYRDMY
assay,quantity,value,Structure (SMILES)
"reporter gene, agonist, luciferase",EC50,0.99 µM,CCCCCC#CCC#CCC#CCC#CCCCC(=O)O
"enzyme activity in cells, inhibitor",IC50,> 2 µM,O=C(Nc1ccc(CCF)cc1)c1cc([N+](=O)[O-])ccc1Cl
"ligand displacement, TR-FRET",Ki,3.38 µM,C=CCc1ccc(O)c(-c2cc(CC=C)ccc2O)c1
"ligand displacement, TR-FRET",IC50,11.9 µM,O=C(Nc1ccc(Oc2ncccn2)cc1C(=O)O)c1ccc(Cl)cc1Cl
"ligand displacement, TR-FRET",Ki,3.3 µM,CC1(C)C=Cc2c(cc3oc(-c4ccccc4)c(O)c(=O)c3c2O)O1
"reporter gene, agonist, luciferase",EC50,47.1 µM,CC(C)(Oc1ccc(C(=O)c2ccc(Cl)cc2)cc1)C(=O)O
"ligand displacement, TR-FRET",Ki,0.594 µM,Cc1c(C)n(Cc2ccc(-c3ccccc3C(=O)O)cc2)c2ccc(C(=O)N[C@@H](C)c3ccc(C(C)(C)C)cc3)cc12
"ligand displacement, TR-FRET",Ki,4.6 µM,C=CCc1ccc(O)c(-c2ccc(O)c(CC=C)c2)c1
"enzyme activity in cells, inhibitor",IC50,> 2 µM,O=C(Nc1ccc(OCCF)cc1)c1cc([N+](=O)[O-])ccc1Cl
"reporter gene, agonist, luciferase",EC50,58 µM,Cc1ccc(C)c(OCCCC(C)(C)C(=O)O)c1
